From ChEMBL document CHEMBL1136005 (J Med Chem, 2002)

Assays:
[1] = target: Platelet-derived growth factor receptor (Homo sapiens, UniProt P09619+P16234); assay: Concentration required for 50% inhibition against autophosphorylation of Platelet-derived growth factor receptor beta in intact cells using a two site ELISA; format: cell-based
[2] = Plasma concentration was determined after 1 hr at a dose 30 mg/kg administered orally to rat-13; format: ADME, organism-based; set-up: dose 30 mg/kg, route oral; conditions: po
Method in brief: (§1)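 Sprague-Dawley rats, n=2 per compound, dosed orally at 30 mg/kg. Plasma drug concentration measured 1 and 8 h after dosing.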

[3] = Plasma concentration was determined after 1 hr at a dose 30 mg/kg administered orally to rat-14; format: ADME, organism-based; set-up: dose 30 mg/kg, route oral; conditions: po; method in brief: as §1
[4] = Plasma concentration was determined after 8 hr at a dose 30 mg/kg administered orally to rat-13; format: ADME, organism-based; set-up: dose 30 mg/kg, route oral; conditions: po; method in brief: as §1
[5] = Plasma concentration was determined after 8 hr at a dose 30 mg/kg administered orally to rat-14; format: ADME, organism-based; set-up: dose 30 mg/kg, route oral; conditions: po; method in brief: as §1
[6] = Solubility in aqueous phosphate buffer (pH 7.4) at 20c was determined; format: physicochemical
[7] = pharmacokinetic parameter was evaluated after oral administration of 30 mg/kg to rat; format: ADME, organism-based; set-up: dose 30 mg/kg, route oral; conditions: in vivo
Method in brief: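 Sprague-Dawley rats, n=3, dosed orally at 30 mg/kg. Plasma drug concentrations were followed to derive Tmax (h), Cmax (µg/mL), T1/2 (h) and AUC0-∞ (µg h/mL).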

[8] = Lipophilicity was reported; format: physicochemical; conditions: octanol/water
[9] = target: Fibroblast growth factor receptor (Homo sapiens, UniProt P22607+P11362+P22455+P21802); assay: Inhibition of Fibroblast growth factor receptor autophosphorylation; format: protein assay
[10] = target: T1, Receptor-type tyrosine-protein kinase FLT3 (Homo sapiens, UniProt P36888); assay: Inhibition of Flt3 autophosphorylation
T1 sequence (P36888 whole entry): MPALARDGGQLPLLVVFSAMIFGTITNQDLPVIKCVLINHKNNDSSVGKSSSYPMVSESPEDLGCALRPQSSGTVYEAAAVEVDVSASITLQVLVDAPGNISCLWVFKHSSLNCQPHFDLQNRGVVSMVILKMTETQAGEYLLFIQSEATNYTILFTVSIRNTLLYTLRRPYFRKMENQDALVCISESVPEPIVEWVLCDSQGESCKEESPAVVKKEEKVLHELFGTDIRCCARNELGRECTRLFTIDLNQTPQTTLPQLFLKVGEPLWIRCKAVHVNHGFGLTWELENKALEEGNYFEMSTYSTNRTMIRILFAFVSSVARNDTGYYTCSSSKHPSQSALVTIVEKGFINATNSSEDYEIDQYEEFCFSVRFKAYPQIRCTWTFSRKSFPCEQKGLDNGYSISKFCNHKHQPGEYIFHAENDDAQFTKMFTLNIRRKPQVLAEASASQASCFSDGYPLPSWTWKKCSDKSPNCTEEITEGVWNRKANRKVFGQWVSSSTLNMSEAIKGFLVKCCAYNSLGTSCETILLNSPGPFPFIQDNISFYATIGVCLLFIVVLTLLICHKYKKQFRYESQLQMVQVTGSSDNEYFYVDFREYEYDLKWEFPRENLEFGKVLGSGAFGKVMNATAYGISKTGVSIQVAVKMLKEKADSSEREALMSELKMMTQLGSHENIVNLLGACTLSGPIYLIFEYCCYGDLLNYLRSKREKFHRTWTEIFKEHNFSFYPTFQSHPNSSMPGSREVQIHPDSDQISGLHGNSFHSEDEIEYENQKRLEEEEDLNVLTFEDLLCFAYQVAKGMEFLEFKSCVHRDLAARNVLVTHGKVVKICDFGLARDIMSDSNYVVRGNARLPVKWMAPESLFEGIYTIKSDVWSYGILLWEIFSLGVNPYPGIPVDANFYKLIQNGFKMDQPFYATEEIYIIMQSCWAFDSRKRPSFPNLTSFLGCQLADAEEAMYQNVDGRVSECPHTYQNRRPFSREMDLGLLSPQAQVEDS

[11] = target: Mast/stem cell growth factor receptor Kit (Homo sapiens, UniProt P10721); assay: Inhibition of Mast/stem cell growth factor receptor (c-kit) autophosphorylation
Mast/stem cell growth factor receptor Kit, sequence (P10721 whole entry): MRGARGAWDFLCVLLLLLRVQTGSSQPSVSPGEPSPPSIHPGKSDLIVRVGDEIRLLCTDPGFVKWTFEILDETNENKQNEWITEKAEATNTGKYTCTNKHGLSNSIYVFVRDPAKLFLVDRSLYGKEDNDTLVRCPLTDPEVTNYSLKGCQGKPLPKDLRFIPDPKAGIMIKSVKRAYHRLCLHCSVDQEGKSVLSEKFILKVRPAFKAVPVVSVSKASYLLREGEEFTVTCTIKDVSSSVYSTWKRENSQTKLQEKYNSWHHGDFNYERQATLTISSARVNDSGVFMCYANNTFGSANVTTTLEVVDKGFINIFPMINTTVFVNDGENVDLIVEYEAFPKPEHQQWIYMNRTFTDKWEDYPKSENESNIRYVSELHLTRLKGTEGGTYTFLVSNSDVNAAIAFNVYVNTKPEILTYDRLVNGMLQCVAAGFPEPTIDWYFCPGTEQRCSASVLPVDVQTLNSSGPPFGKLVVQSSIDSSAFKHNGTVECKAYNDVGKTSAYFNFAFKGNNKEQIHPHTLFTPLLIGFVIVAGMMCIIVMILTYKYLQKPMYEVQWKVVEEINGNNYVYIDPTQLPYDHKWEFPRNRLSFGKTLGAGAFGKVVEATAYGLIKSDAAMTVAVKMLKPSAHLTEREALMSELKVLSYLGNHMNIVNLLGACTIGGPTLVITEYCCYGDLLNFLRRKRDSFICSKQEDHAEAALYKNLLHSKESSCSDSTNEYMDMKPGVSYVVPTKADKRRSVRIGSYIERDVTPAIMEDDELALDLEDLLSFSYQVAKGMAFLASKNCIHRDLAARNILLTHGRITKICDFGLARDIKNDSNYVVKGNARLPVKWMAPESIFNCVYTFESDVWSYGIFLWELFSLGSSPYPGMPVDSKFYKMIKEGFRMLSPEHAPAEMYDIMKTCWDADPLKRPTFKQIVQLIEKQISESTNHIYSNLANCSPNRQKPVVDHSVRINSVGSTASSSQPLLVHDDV

[12] = target: Protein kinase C (PKC); assay: Inhibition of Protein kinase C; format: protein assay
Method in brief: (§2)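 Substrate phosphorylation measured in an in vitro assay with purified enzyme; IC50 values in µmol/L.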

[13] = target: cAMP-dependent protein kinase (PKA) (Homo sapiens, UniProt P22694+P17612+P22612); assay: Inhibition of Protein kinase A (PKA); format: protein assay; method in brief: as §2
[14] = Plasma concentration was determined after 1 hr at a dose 30 mg/kg administered orally to rat-2; format: ADME, organism-based; set-up: dose 30 mg/kg, route oral; conditions: po; method in brief: as §1
[15] = Plasma concentration was determined after 8 hr at a dose 30 mg/kg administered orally to rat-1; format: ADME, organism-based; set-up: dose 30 mg/kg, route oral; conditions: po; method in brief: as §1
[16] = Plasma concentration was determined after 8 hr at a dose 30 mg/kg administered orally to rat-2; format: ADME, organism-based; set-up: dose 30 mg/kg, route oral; conditions: po; method in brief: as §1
[17] = Plasma concentration was determined after 1 hr at a dose 30 mg/kg administered orally to rat-1; format: ADME, organism-based; set-up: dose 30 mg/kg, route oral; conditions: po; method in brief: as §1
[18] = Plasma concentration was determined after 1 hr at a dose 30 mg/kg administered orally to rat-5; format: ADME, organism-based; set-up: dose 30 mg/kg, route oral; conditions: po; method in brief: as §1
[19] = Plasma concentration was determined after 1 hr at a dose 30 mg/kg administered orally to rat-6; format: ADME, organism-based; set-up: dose 30 mg/kg, route oral; conditions: po; method in brief: as §1
[20] = Plasma concentration was determined after 8 hr at a dose 30 mg/kg administered orally to rat-5; format: ADME, organism-based; set-up: dose 30 mg/kg, route oral; conditions: po; method in brief: as §1
[21] = Plasma concentration was determined after 8 hr at a dose 30 mg/kg administered orally to rat-6; format: ADME, organism-based; set-up: dose 30 mg/kg, route oral; conditions: po; method in brief: as §1

Compound | IC50 [1] [nM] | other results
COc1cc2ncnc(N3CCN(C(=S)NCC4(c5ccc(Cl)cc5)CC4)CC3)c2cc1OC | > 30000 | 
COc1cc2ncnc(N3CCN(C(=O)NCc4ccc(C)cc4)CC3)c2cc1OC | 2940 | 
COc1cc2ncnc(N3CCN(C(=S)N(C)Cc4ccccc4)CC3)c2cc1OC | > 30000 | 
COc1cc2ncnc(N3CCN(C(=S)NCc4ccc(C(C)(C)C)cc4)CC3)c2cc1OC | 160 | 
COc1cc2ncnc(N3CCN(/C(S)=N\Cc4ccc(Oc5ccccc5)cc4)CC3)c2cc1OC | 960 | 
COc1cc2ncnc(N3CCN(C(=O)Nc4cncc(Cl)c4)CC3)c2cc1OC | 8230 | 
COc1cc2ncnc(N3CCN(C(=S)N[C@@H](C)c4ccccc4)CC3)c2cc1OC | 540 | 
COc1cc2ncnc(N3CCN(C(=O)NCc4ccc(C(C)C)cc4)CC3)c2cc1OC | 550 | 
COc1cc2ncnc(N3CCN(C(=S)NCCc4ccc(Cl)cc4)CC3)c2cc1OC | 1090 | 
COc1cc2ncnc(N3CCN(/C(=C/[N+](=O)[O-])NCc4ccc5c(c4)OCO5)CC3)c2cc1OC | > 30000 | 
COc1cc2ncnc(N3CCN(/C(S)=N\Cc4cccnc4)CC3)c2cc1OC.Cl.Cl | 280 | concentration at 1 h [2]: 2600 ng/mL; concentration at 1 h [3]: 2600 ng/mL; concentration at 8 h [4]: < 100 ng/mL; concentration at 8 h [5]: < 100 ng/mL; solubility [6]: 2.2 µg/mL; AUC [7]: 9840 ng·h/mL; Cmax [7]: 6980 ng/mL; Tmax [7]: 0.67 h; half-life [7]: 2.11 h; logD [8]: 2.49
COc1cc2ncnc(N3CCN(C(=O)Nc4ccsc4)CC3)c2cc1OC.Cl |  | IC50 [9]: > 30 uM l-1; IC50 [10]: 7020 nM; IC50 [11]: 800 nM; IC50 [12]: > 30 uM l-1; IC50 [13]: > 30 uM l-1
COc1cc2ncnc(N3CCN(C(=O)NCc4ccc(F)cc4)CC3)c2cc1OC | 9590 | 
COc1cc2ncnc(N3CCN(C(=S)Nc4ccncc4)CC3)c2cc1OC | 980 | 
COc1cc2ncnc(N3CCN(C(=NC#N)NCc4cccc(Cl)c4)CC3)c2cc1OC | 23500 | 
COc1cc2ncnc(N3CCN(C(=S)NCc4cccc(Cl)c4)CC3)c2cc1OC | 230 | 
COc1cc2ncnc(N3CCN(C(=O)Nc4ccc([N+](=O)[O-])cc4)CC3)c2cc1OC |  | logD [8]: 3.22
COc1cc2ncnc(N3CCN(C(=NC#N)NCc4ccc(C(C)C)cc4)CC3)c2cc1OC | 1380 | 
COc1cc2ncnc(N3CCN(C(=S)NCc4ccc(C)cc4)CC3)c2cc1OC | 30 | 
COc1cc2ncnc(N3CCN(C(=NC#N)NCc4ccc5c(c4)OCO5)CC3)c2cc1OC | 190 | 

Compound | IC50 [1] [nM] | other results
COc1cc2ncnc(N3CCN(C(=O)Nc4cccnc4)CC3)c2cc1OC | > 30000 | 
COc1cc2ncnc(N3CCN(C(=O)NCc4ccc(Br)cc4)CC3)c2cc1OC | 740 | 
COc1cc2ncnc(N3CCN(/C(S)=N\CC4CCCO4)CC3)c2cc1OC (stereo not given) | > 30000 | 
COc1cc2ncnc(N3CCN(C(=O)Nc4ccc(Br)cc4)CC3)c2cc1OC | 530 | 
COc1cc2ncnc(N3CCN(C(=O)N(C)c4ccc(Br)cc4)CC3)c2cc1OC | > 30000 | 
COc1cc2ncnc(N3CC(C)N(C(=O)Nc4ccc(Oc5ccccc5)cc4)CC3C)c2cc1OC (stereo not given) | > 30000 | 
COc1ccc(CNC(=O)N2CCN(c3ncnc4cc(OC)c(OC)cc34)CC2)cc1 | 3060 | concentration at 1 h [14]: 11600 ng/mL; concentration at 8 h [15]: 1400 ng/mL; concentration at 8 h [16]: 1900 ng/mL; concentration at 1 h [17]: 7300 ng/mL
COc1ccc(CNC(=S)N2CCN(c3ncnc4cc(OC)c(OC)cc34)CC2)cc1OC | 2410 | 
COc1cc2ncnc(N3CCN(C(=S)Nc4ccc(Cl)cc4)CC3)c2cc1OC | 790 | 
COc1cc2ncnc(N3CCN(C(=O)NCC(=O)c4ccc(Br)cc4)CC3)c2cc1OC | 140 | 
COc1cc2ncnc(N3CCN(C(=O)Nc4ccc(C(C)(C)C)cc4)CC3)c2cc1OC | 30 | 
COc1cc2ncnc(N3CCN(C(=S)N[C@H](C)c4ccccc4)CC3)c2cc1OC | > 30000 | 
COc1cc2ncnc(N3CCN(C(=O)NCc4ccc(Cl)cc4)CC3)c2cc1OC | 1270 | 
COc1cc2ncnc(N3CCN(C(=S)Nc4cccnc4)CC3)c2cc1OC | 410 | 
COc1cc2ncnc(N3CCN(C(=S)NCC4CCCCC4)CC3)c2cc1OC | > 10000 | 
COc1cc2ncnc(N3CCN(C(=S)NCc4ccc(Br)cc4)CC3)c2cc1OC | 30 | 
COc1cc2ncnc(N3CCN(C(=O)NCc4ccc5c(c4)OCO5)CC3)c2cc1OC | 1870 | 
COc1cc2ncnc(N3CCN(C(=O)Nc4ccc(Oc5ccccc5)cc4)C(C)C3)c2cc1OC (stereo not given) | 80 | 
COc1cc2ncnc(N3CCN(C(=S)Nc4ccccn4)CC3)c2cc1OC | > 30000 | 
COc1cc2ncnc(N3CCN(C(=O)NCCc4ccc(Cl)cc4)CC3)c2cc1OC | 5840 | 

Compound | IC50 [1] [nM] | other results
COc1cc2ncnc(N3CCN(C(=O)NS(=O)(=O)c4ccc(Cl)cc4)CC3)c2cc1OC | > 30000 | 
COc1cc2ncnc(N3CCN(C(=O)NCc4ccc(C(C)(C)C)cc4)CC3)c2cc1OC | 110 | 
COc1cc2ncnc(N3CCN(C(=O)Oc4ccc([N+](=O)[O-])cc4)CC3)c2cc1OC | > 30000 | 
COc1cc2ncnc(N3CCN(C(=O)NCc4ccsc4)CC3)c2cc1OC | > 30000 | 
COc1cc2ncnc(N3CCN(C(=O)Nc4cccs4)CC3)c2cc1OC | 410 | 
COc1cc2ncnc(N3CCN(C(=NC#N)NCc4ccccc4Cl)CC3)c2cc1OC | > 30000 | 
COc1cc2ncnc(N3CCN(C(=NC#N)NCc4ccc(C)cc4)CC3)c2cc1OC | 340 | 
COc1cc2ncnc(N3CCN(C(=O)Nc4ccccn4)CC3)c2cc1OC | > 10000 | 
COc1cc2ncnc(N3CCN(C(=S)NCCc4cccnc4)CC3)c2cc1OC | 20100 | 
COc1cc2ncnc(N3CCN(C(=S)NCc4ccc(Cl)cc4)CC3)c2cc1OC | 70 | concentration at 1 h [18]: 2400 ng/mL; concentration at 1 h [19]: < 100 ng/mL; concentration at 8 h [20]: 1300 ng/mL; concentration at 8 h [21]: < 100 ng/mL
COc1cc2ncnc(N3CCN(C(=S)Nc4cncc(Cl)c4)CC3)c2cc1OC | 550 | 
COc1cc2ncnc(N3CCN(C(=NC#N)NCc4ccc(Cl)cc4)CC3)c2cc1OC | 960 | 
COc1cc2ncnc(N3CCN(C(=O)Nc4ccncc4)CC3)c2cc1OC | 14100 | 
COc1cc2ncnc(N3CCN(C(=S)NCc4ccccc4Cl)CC3)c2cc1OC | 980 | 
COc1cc2ncnc(N3CCN(C(NCc4ccc(Cl)cc4)=C(C#N)C#N)CC3)c2cc1OC | 5240 | 
COc1cc2ncnc(N3CCN(C(=S)NC(=O)c4ccc(Cl)cc4)CC3)c2cc1OC | > 30000 | 
COc1cc2ncnc(N3CCN(C(=S)NCc4ccc(C(C)C)cc4)CC3)c2cc1OC | 200 | 
COc1cc2ncnc(N3CC(C)N(/C(S)=N\Cc4ccccc4)C(C)C3)c2cc1OC (stereo not given) | 640 | 
